What is called IC50 is the midpoint of a concentration-inhibition curve. One may read the MIC as the lowest concentration that inhibits growth of the organism.

The structures appear in SMILES notation. Values after ≈ are worked out from the molar mass of the structure shown. Active and inactive are the calls of the source. No cut-off for these calls is given here. Bounds are passed on as bounds.

The test system of series [1] is Ribosomal RNA A-site. Kind of series: Binding affinity to rRNA-A site in human MDA-MB-231 cells assessed as inhibition of protein translation. The format is cell-based.
Series [2] concerns Staphylococcus aureus. Description: Antibacterial activity against methicillin-resistant Staphylococcus aureus A960649 after 15 to 20 hrs by CLSI protocol based microdilution assay. The format is functional. The gist of the method: (§1)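 CLSI broth microdilution on exponential-phase bacteria at ~3×10^5 cells/mL in cation-adjusted Mueller-Hinton broth. Serial 2-fold dilutions gave final concentrations of 50 to 0.78 μM; compound stocks were 10× in 10% DMSO. Incubated at 37 °C for 15-20 h, growth read at A595. Percent inhibition averaged over triplicates; MIC in μM.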
A general note: Dilution methods test growth across graded concentrations, often in twofold steps.

The subject of series [3] is Staphylococcus aureus. Kind of series: Antibacterial activity against methicillin-resistant Staphylococcus aureus 33591 after 15 to 20 hrs by CLSI protocol based microdilution assay. The format is functional. The gist of the method:
as §1

Series [4] relates to Escherichia coli. Kind of series: Antibacterial activity against NEO-sensitive Escherichia coli harboring TolC mutant after 15 to 20 hrs by CLSI protocol based microdilution assay. The format is functional. In short, it runs like this: as §1
The subject of series [5] is Escherichia coli. Description: Antibacterial activity against NEO-sensitive Escherichia coli ATCC 25922 after 15 to 20 hrs by CLSI protocol based microdilution assay. Type of series: functional. In short, it runs like this: as §1
For series [6], the system named is Escherichia coli. Description: Antibacterial activity against multidrug-resistant Escherichia coli H4H after 15 to 20 hrs by CLSI protocol based microdilution assay. The format is functional. The gist of the method:
as §1

In series [7] the test system is Ribosomal RNA A-site. Kind of series: Displacement of F-NEO from Escherichia coli rRNA-A site after 10 to 20 mins by fluorescence assay. Type of series: nucleic-acid assay. In short, it runs like this:
(§2)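 A 100 nM F-NEO:A-site RNA complex in 10 mM HEPES, 50 mM NaCl, 0.04 mM EDTA, pH 7.0 was titrated with 2-fold dilutions of ligand from 20 to 0.009 μM, or from 60 or 40 μM for weaker ligands. Incubated 10-20 min at room temperature, fluorescence read at ex 485/em 525 nm. IC50 from dose-response curve fit.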

Series [8] deals with Staphylococcus aureus. Kind of series: Antibacterial activity against NEO-sensitive Staphylococcus aureus 25923 after 15 to 20 hrs by CLSI protocol based microdilution assay. The format is functional. The gist of the method: as §1
The test system of series [9] is Staphylococcus aureus. Description: Antibacterial activity against NEO-sensitive Staphylococcus aureus NRS77 after 15 to 20 hrs by CLSI protocol based microdilution assay. The format is functional. In short, it runs like this:
(§3)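 CLSI broth microdilution MIC in triplicate on exponential-phase cells, ~3×10^5 cells per mL in cation-adjusted Mueller-Hinton broth. Compound was added from 10× stocks in 10% DMSO as serial 2-fold dilutions, final 50 to 0.78 μM. Plates were incubated at 37 °C, humidified, 15-20 h. Growth was read as absorbance at 595 nm, and percent inhibition was averaged over triplicates.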

The subject of series [10] is Mycolicibacterium smegmatis. Description: Antibacterial activity against NEO-sensitive Mycobacterium smegmatis after 15 to 20 hrs by CLSI protocol based microdilution assay. The format is functional. The gist of the method:
as §1

For another series, the system named is Streptococcus pyogenes. Kind of series: Antibacterial activity against NEO-resistant Streptococcus pyogenes C203 after 15 to 20 hrs by CLSI protocol based microdilution assay. The format is functional. In short, it runs like this: as §1
In another series the test system is Bacillus anthracis. Description: Antibacterial activity against NEO-sensitive Bacillus anthracis BA852 after 15 to 20 hrs by CLSI protocol based microdilution assay. Type of series: functional. In short, it runs like this: as §1
Series [11] relates to Staphylococcus aureus. Kind of series: Antibacterial activity against NEO-sensitive Staphylococcus aureus C2 after 15 to 20 hrs by CLSI protocol based microdilution assay. The format is functional. The gist of the method: as §3
Series [12] deals with Staphylococcus aureus. Kind of series: Antibacterial activity against methicillin-resistant Staphylococcus aureus M0602 after 15 to 20 hrs by CLSI protocol based microdilution assay. The format is functional. The gist of the method: as §1
The test system of series [13] is Staphylococcus aureus. Kind of series: Antibacterial activity against methicillin-resistant Staphylococcus aureus SU-5 after 15 to 20 hrs by CLSI protocol based microdilution assay. Type of series: functional. In short, it runs like this: as §1
A short description of series [14]: Toxicity in Caenorhabditis elegans infected with methicillin-resistant Staphylococcus aureus assessed as effect on nematode larvae viability by measuring decrease in formazan production at 6.25 to 50 uM after 24 hrs by MTT assay relative to control. For orientation: Formazan colour is commonly taken as a measure of viable cells.
For series [15], the system named is Staphylococcus epidermidis. Kind of series: Antibacterial activity against NEO-sensitive Staphylococcus epidermidis 12384 after 15 to 20 hrs by CLSI protocol based microdilution assay. Type of series: functional. In short, it runs like this: as §1
The subject of series [16] is Staphylococcus aureus. Description: Antibacterial activity against NEO-sensitive Staphylococcus aureus harboring NorA mutant after 15 to 20 hrs by CLSI protocol based microdilution assay. Type of series: functional. In short, it runs like this:
as §1

The nature of series [17]: Toxicity in Caenorhabditis elegans infected with methicillin-resistant Staphylococcus aureus assessed as effect on nematode larvae viability by measuring decrease in formazan production at 3.13 to 1.56 uM after 24 hrs by MTT assay.
Series [18] has as its target Ribosomal RNA A-site. Kind of series: Displacement of F-NEO from human cytosolic rRNA-A site after 10 to 20 mins by fluorescence assay. Type of series: nucleic-acid assay. The gist of the method: as §2
Series [19] concerns Staphylococcus aureus. Kind of series: Antibacterial activity against NEO-sensitive Staphylococcus aureus 6538 after 15 to 20 hrs by CLSI protocol based microdilution assay. The format is functional. The gist of the method:
as §3

Series [20] has as its system Staphylococcus aureus. Description: Antibacterial activity against NEO-sensitive Staphylococcus aureus C1 after 15 to 20 hrs by CLSI protocol based microdilution assay. Type of series: functional. The gist of the method: as §3

Take `CC/C(=C(\c1ccccc1)c1ccc(OCCN(C)C)cc1)c1ccccc1` [TAMOXIFEN]: in the series with Ribosomal RNA A-site [1], the IC50 was found to be 18100 nM.

In the case of `NC[C@@H]1O[C@H](O[C@H]2[C@@H](O)[C@H](O[C@@H]3[C@@H](O)[C@H](N)C[C@H](N)[C@H]3O[C@H]3O[C@H](CN)[C@@H](O)[C@H](O)[C@H]3N)O[C@@H]2CO)[C@H](N)[C@@H](O)[C@@H]1O` [FRAMYCETIN], the MIC against Staphylococcus aureus [2] was 100 µM (≈ 61.5 µg/mL); in the series on Staphylococcus aureus [3], 400 µM (≈ 246 µg/mL); in the series with Escherichia coli [4], 1.56 µM (≈ 0.959 µg/mL); in the series on Escherichia coli [5], 3.13 µM (≈ 1.92 µg/mL); in the series on Escherichia coli [6], 400 µM (≈ 246 µg/mL); against Staphylococcus aureus [8] it was 1.56 µM (≈ 0.959 µg/mL). Moreover, the MIC with Staphylococcus aureus [9] was 1.6 µM (≈ 0.983 µg/mL); in series [10], 0.78 µM (≈ 0.479 µg/mL); with Bacillus anthracis it was 1.56 µM (≈ 0.959 µg/mL); in the series with Staphylococcus aureus [11], 6.3 µM (≈ 3.87 µg/mL); against Staphylococcus aureus [12], over 400 µM; in the series on Staphylococcus aureus [13] it was 200 to 400 µM (≈ 123 to 246 µg/mL). Further, the MIC in [15] amounted to 1.56 µM (≈ 0.959 µg/mL); against Staphylococcus aureus [16], 1.56 µM (≈ 0.959 µg/mL); against Staphylococcus aureus [19], 3.2 µM (≈ 1.97 µg/mL); in the series on Staphylococcus aureus [20] it was 3.2 µM (≈ 1.97 µg/mL). Also, the IC50 was 139 nM in the series on Ribosomal RNA A-site [1], 87 nM in the series on Ribosomal RNA A-site [7] and 76 nM on Ribosomal RNA A-site [18]. Besides, in the series with Streptococcus pyogenes, the MIC entry was “inactive”. Further, the Activity is 50 to 75% in series [14] and “Non-Toxic” in [17].
